In publication PMC4835239 (Leukemia & lymphoma, 2015):
“Also recorded” adds a separate entry of the source.

Experiments:
[1] = system: chymotrypsin-like proteasome activity of CLL cells; experiment: Proteasome activity assay in CLL cells from patient samples; assay type: in vivo, human
Summary of the method: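 Chymotrypsin-like proteasome activity was measured in CLL cells from patient whole blood with a validated commercial assay. Samples were taken at screening, pre- and post-dose day 1, pre-dose day 2, and pre- and post-dose days 8 and 9 of cycle 1. Dosing was a 30-min IV infusion, 20 mg/m2 on days 1–2, then 27, 36, 45 or 56 mg/m2 by cohort from day 8.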

[2] = system: patients with relapsed/refractory CLL or small lymphocytic lymphoma (SLL); experiment: Phase I dose-escalation trial: toxicity assessment; assay type: in vivo
[3] = system: relapsed/refractory CLL or small lymphocytic lymphoma (SLL); experiment: Response assessment by IWCLL 2008 criteria; assay type: in vivo, human; conditions: all patients
[4] = system: CLL cells; conditions: cited from earlier work
[5] = system: CLL; conditions: patients with CLL; cited from earlier work
[6] = system: myeloma cells; conditions: bortezomib; cited from earlier work
[7] = system: CLL cells; conditions: bortezomib; cited from earlier work

CC(C)C[C@H](NC(=O)[C@H](CCc1ccccc1)NC(=O)CN1CCOCC1)C(=O)N[C@@H](Cc1ccccc1)C(=O)N[C@@H](CC(C)C)C(=O)[C@@]1(C)CO1 [Carfilzomib]
Chymotrypsin-like proteasome activity ([1]; by 24 hours after dosing): partially recovered; also recorded: recovered partially
Chymotrypsin-like proteasome activity ([1]; by day 8): rebound higher than pretreatment levels; also recorded: completely
Maximum tolerated dose (MTD) ([2]; doses up to 56 mg/m^2 twice weekly for 3 weeks of a 4 week cycle): No maximum tolerated dose of carfilzomib was identified
Dyspnea, incidence ([2]; grade 3, total n=19): 1 number of patients
Febrile neutropenia, incidence ([2]; grade 3, total n=19): 1 number of patients
Grade of electrolyte disturbances ([2]; human, in vivo): ≤ 2 grade
Infusion reaction or tumor lysis syndrome ([2]; in vivo): No patient experienced an infusion reaction or tumor lysis syndrome
Objective partial or complete responses (IWCLL 2008) [3]: No objective partial or complete responses were observed
Cytotoxicity against CLL cells in vitro [4]: significant cytotoxicity
Effect of human serum on cytotoxic activity against CLL cells ([4]; human versus fetal bovine serum): unaffected by human serum

CC(C)C[C@H](NC(=O)[C@H](Cc1ccccc1)NC(=O)c1cnccn1)B(O)O [bortezomib]
Objective clinical responses [5]: no objective clinical responses

O=c1c(O)c(-c2ccc(O)c(O)c2)oc2cc(O)cc(O)c12 [quercetin]
Level of quercetin required to inhibit apoptosis [6]: 40 μm
Level of quercetin required to inhibit apoptosis [7]: 20 μm
